Rad51 HR inh: human RAD51 strand exchange inhibitors, primary screen, biochemical, fluorescence. 200,000 tested, 0.085% active. hRad51 DNA strand exchange, fluorescence dequenching. inhibition, % at 10 µM. DNA repair protein RAD51 homolog 1 (Homo sapiens), Q06609;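 active = inhibition above 40% at the single screening dose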;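 also: 0% = DMSO control wells and 100% = blanks with heterologous ssDNA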
Target sequence (Q06609 whole entry, looked up): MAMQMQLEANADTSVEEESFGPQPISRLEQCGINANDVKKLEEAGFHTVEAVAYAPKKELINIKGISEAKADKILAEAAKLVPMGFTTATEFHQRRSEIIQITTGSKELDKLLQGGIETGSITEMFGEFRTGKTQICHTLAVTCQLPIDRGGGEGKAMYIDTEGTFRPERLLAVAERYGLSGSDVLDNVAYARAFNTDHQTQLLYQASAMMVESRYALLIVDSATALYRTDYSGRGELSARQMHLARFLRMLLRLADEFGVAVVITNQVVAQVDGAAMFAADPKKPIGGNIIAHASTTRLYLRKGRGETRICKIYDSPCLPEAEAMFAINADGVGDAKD
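Test system: preformed human Rad51 ssDNA filaments; also added: Donor/quencher-labelled 47-bp dsDNA substrate; doses: 10 µM final, single point; times: 37 °C 15-min filament assembly, 30-min compound preincubation, 15-min exchange; detection: FRET fluorescence dequenching, excitation 485 nm, emission 520 nm; read-out basis: Fluorescence-based percent inhibition, control- and blank-normalised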
S1P3 antag-1: S1P3 receptor antagonists, primary screen, cell-based; AID 485, 2006; inhibition, % at 4.98 µM; CHO S1P3 NFAT-BLA reporter, FRET fluorescence, antagonist mode; Sphingosine 1-phosphate receptor 3 (Homo sapiens), Q99500; 170,000 tested, 0.27% active;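 active = inhibition above the plate cutoff, the mean inhibition of test wells on that plate plus 3 SD, cut at about 28% in these data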;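 also: cells challenged with S1P at its EC80 of 0.8 µM; blue over green emission ratio from cleaved BLA substrate after 4 h stimulation; 0% = S1P-stimulated wells and 100% = unstimulated DMSO-only wells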
Calb biofilm kill: clotrimazole potentiators killing C. albicans biofilm, primary screen, 4-compound mixtures; 120,000 tested, 0.02% active; C. albicans biofilm persisters + clotrimazole, fluorescence viability; primary screen in compound mixtures of four per well; inhibition, % at 7.6 µM;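 active = inhibition above 30.3% in the primary screen of four-compound pools, then above 30% when the compound was retested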;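 also: compounds exposed to preformed 24 h biofilms for 48 h; 0% = untreated biofilm control and 100% = clotrimazole plus chlorhexidine kill blank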
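Assay system: C. albicans biofilms / Medium: RPMI/MOPS medium, pH 7.0 / Schedule: biofilm formation 24 h, compound exposure 48 h, 37 °C / Measured by: Alamar Blue fluorescence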
S1P3 antag-2: S1P3 receptor antagonists, retest, confirmation, cell-based. shares compounds with S1P3 antag-1. CHO S1P3 NFAT-BLA reporter, FRET, antagonist mode. inhibition, % at 4.98 µM. 240 tested, 30% active;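 active = inhibition above the hit threshold that was computed for the earlier primary screen, cut at about 30% in these data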;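 also: 0% = S1P-stimulated wells and 100% = unstimulated DMSO-only wells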
Active calls of the source: *; i = inactive; . = not tested or not shown. Compounds with a hit are over-represented: about 0.31% of the library has one in this group of screens.

SMILES | Rad51 HR inh | S1P3 antag-1 | Calb biofilm kill | S1P3 antag-2
Cc1oc(-c2ccccc2Cl)nc1CN1CCCCC1c1cccnc1 (stereo unspecified) | -1.8 | 5.2 | 24.0 | .
COc1ccc(C(O)Cn2cc([N+](=O)[O-])nc2C)cc1 (stereo unspecified) | -12.3 | -3.8 | 2.6 | .
Cc1cccc(Nc2sc(C(=O)c3cc4cc(Cl)ccc4o3)c(N)c2C#N)c1 | 4.0 | 28.2* | 20.0 | 1.9
CCCn1c(=O)n(N)c2ccccc21 | 13.4 | -2.8 | 19.6 | .
COC(=O)c1c(N2C(=O)[C@H]3[C@@H](C2=O)[C@]2(C(=O)Nc4c(C)cc(C)cc42)N2CCC[C@@H]32)sc(C)c1C | -9.1 | 16.3 | 14.8 | .
CC(=O)Nc1cc(-c2ccccc2)ccc1O | -0.4 | -23.0 | . | .
Cc1c(Cl)cn2c(=O)cc(CN(C)Cc3nc4ccccc4c(=O)[nH]3)nc2c1Cl | -4.0 | 34.3* | 15.8 | -14.5
CC(=O)N1CCc2cc(C(=O)CN3CCN(c4ccccn4)CC3)ccc21 | 4.5 | -4.8 | 33.2 | .
CCCCNC(=O)COC(=O)c1c2c(nc3ccccc13)/C(=C/c1cccs1)CC2 | -36.4 | 36.7* | 9.2 | 25.2
COc1ccc2cc3cc(C(=O)NCc4cccnc4)oc3nc2c1 | -4.0 | 30.1* | 6.7 | -2.9
COc1cnc(-c2ccccn2)nc1NC(C)C | 21.3 | 28.6* | -1.8 | 18.7
Cc1nc2c(ncn2-c2ccccc2)c(=O)n1NC(=O)CN1CCCCC1 | -9.5 | -10.3 | 17.8 | .
NNC(=S)Nc1cccc(-c2n[nH]c(=S)o2)c1 | 9.9 | 9.5 | 27.2 | .
O=C(Nc1ccc(F)cc1F)c1c(C(F)(F)F)ccnc1Oc1ccc(Cl)cc1 | -0.6 | 44.2* | 14.9 | 55.5*
C#CCN1C(=O)S/C(=C/C=C/c2ccc(N(C)C)cc2)C1=O | i | -6.3 | 7.8 | .
CCCCOc1ccc(-c2nnn(CC(=O)NCc3ccco3)n2)cc1 | 5.3 | -42.9 | . | .
COc1cnc(-c2ccccn2)nc1Oc1ccc(F)cc1F | -10.1 | 28.5* | 18.4 | -4.3
C=CCNC(=S)NC(CC(=O)OC)c1ccc2c(c1)OCO2 (stereo unspecified) | -21.7 | -1.4 | -6.7 | .
CCOC(=O)c1c(NC(=O)CN2C(=O)NC(C)(c3ccc(Cl)cc3)C2=O)sc(C(=O)NC)c1C (stereo unspecified) | 4.5 | 8.6 | 13.3 | .
O=C(Nc1ccc(F)cc1F)c1c(C(F)(F)F)ccnc1Oc1cccc(C(F)(F)F)c1 | 6.3 | 19.4 | 7.4 | .
Brc1ccc(-c2nnc(Cc3ccccc3)o2)cc1 | 8.5 | 12.1 | 17.6 | .
Cc1c(C(N)=O)sc2ncn(CC(=O)NCCc3ccccc3)c(=O)c12 | . | 3.3 | 18.1 | .
O=C(NCC1CCCO1)c1cc2ccccc2oc1=O (stereo unspecified) | 2.7 | 5.7 | 31.3 | .
CCOc1ccc(N2C(=O)S/C(=C\c3cc(OC)c(OC)c(OC)c3)C2=O)cc1 | 13.2 | 3.7 | 18.1 | .
CC(NCc1ccc(-c2ccccc2)cc1)C(O)c1ccccc1 (stereo unspecified) | . | 5.6 | 5.6 | .
SMILES | Rad51 HR inh | S1P3 antag-1 | Calb biofilm kill | S1P3 antag-2
Cn1nc(-c2ccccn2)nc2c(=O)n(C)c(=O)nc1-2 | -28.1 | 81.1* | 12.8 | 89.9*
CC1=NN(c2ccccc2)C(=O)/C1=C/c1cn(C)c2ccccc12 | 12.8 | -8.8 | 16.1 | .
COc1ccc(-c2nc(C)sc2CC(=O)O)cc1OC | -2.1 | -10.9 | 8.7 | .
CC(C)CC(=O)Nc1ccc(-c2nnn(CC(=O)NCc3ccco3)n2)cc1 | 22.8 | -10.3 | 14.8 | .
O=C(Nc1ccc(Cl)cc1)Nc1cccc2nsnc12 | . | 29.2* | 18.1 | 16.4
CC12CCC(C(=O)N3CCCc4ccccc43)(OC1=O)C2(C)C (stereo unspecified) | 3.1 | 10.2 | 7.8 | .
CCCc1nc2c(=O)n(C)c(=O)nc-2n(C)n1 | . | 72.0* | 3.8 | 106.7*
COc1cc(/C=C2\SC(=O)N(c3ccc(O)cc3)C2=O)cc(OC)c1OC | . | 30.6* | 19.1 | -0.9
Cc1ccc(S(=O)(=O)NCCc2nnc3ccc(SCC(=O)Nc4nc5ccccc5s4)nn23)cc1 | -4.2 | 28.2* | 10.1 | -5.2
COc1ccc(NC(=O)c2cc(-c3ccco3)on2)cc1 | -9.9 | 0.6 | 3.6 | .
COc1ccc(-c2nc(-c3ccccn3)ncc2S(C)(=O)=O)cc1 | 2.7 | -1.9 | -6.2 | .
Nc1cccc(Oc2ccc3c(c2)C(=O)N(CC2CCCO2)C3=O)c1 (stereo unspecified) | 20.2 | -8.4 | -4.5 | .
Cc1cccc(NC(=S)N2CCN(Cc3ccc4c(c3)OCO4)CC2)c1C | -3.3 | . | . | .
CCCn1c(O)c(N=N)c2ccccc21 | -3.9 | -10.6 | 18.7 | .
COc1ccc2cc3cc(C(=O)NCc4ccc5c(c4)OCO5)oc3nc2c1 | . | -7.1 | . | .
COc1ccc(C(=O)NC(Nc2ccc(C)cc2)C(Cl)(Cl)Cl)cc1 (stereo unspecified) | -1.4 | 43.5* | 7.1 | 58.3*

Assay outcomes from PubChem BioAssay.
